Test results taken from PMC6516474 (Journal of the American Chemical Society, 2019).
Read-outs that look alike come from different tables or passages of the source. Starred links: 1 amine or outer side, 2 acyl side, 3 side chain; linkers in the order of their positions; H or OH if unused. Positions of bridges follow the written chain, without caps; N, C: chain ends. Non-standard residues stand in square brackets, D forms with d. Residues, ends and D or L forms follow the SMILES beside them. Chains are numbered I, II in the order given. Actinocin(9to1) = Cc1c2oc3c(C)ccc(C(=O)[*:1])c3nc-2c(C(=O)[*:2])c(N)c1=O; NMeV = CN[C@H](C(=O)O)C(C)C; Sar = CNCC(=O)O

Columns and labels:
HEK293T = assay: AlamarBlue proliferation assay, HEK293T; type: cell-based; conditions: for fold more potent than 81 and digoxin 82: EC50 comparison
NIH-3T3 = assay: AlamarBlue proliferation assay, NIH-3T3; type: cell-based, mouse; conditions: for toxicity to NIH-3T3: growth inhibition screen at 1 and 3 µM; for toxicity against NIH-3T3: 3 µM; for EC50: read-out: EC50 NIH-3T3, NIH-3T3, inherently-insensitive line
[1] = system: HEK293T, HeLa, Cos7, Raji, NIH-3T3; assay: AlamarBlue proliferation screen over a cell line panel; type: cell-based; conditions: 2 days
Method in brief: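 Panel includes Raji (human Burkitt's lymphoma, grown in suspension) and NIH-3T3 (non-transformed mouse fibroblast) alongside adherent lines. Test compounds were screened at 2 µM and 0.6 µM, and proliferation was read by AlamarBlue over 2 days. The assay was validated by comparing normalized AlamarBlue signal averages of DMSO-treated cells with those of cells given 2 µg/ml puromycin (Z′ factor calculated).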

γ-H2AX [2] = assay: Immunofluorescence DNA-damage response, HeLa; type: cell-based, human; conditions: 24 h, 79a 0.015 µM, 92 0.012 µM
caspase-3 = assay: Immunofluorescence apoptosis, HeLa; type: cell-based, human; conditions: 24 h, 79a 0.015 µM, 92 0.012 µM
[3] = system: MEFs (a mouse embryonic fibroblast line); assay: Toxicity against MEF; type: cell-based; conditions: 3 µM
MDA-MB-231 = assay: Proliferation EC50, MDA-MB-231; type: cell-based, human; conditions: for fold more potent than 79a: MDA-MB-231, EC50 comparison; for EC50: read-out: EC50 MDA-MB-231, MDA-MB-231
γ-H2AX [4] = assay: Immunofluorescence DNA-damage response, NIH-3T3; type: cell-based, mouse; conditions: NIH-3T3, 24 h; 79a 0.111 µM, 92 0.038 µM, 97 0.042 µM; mitomycin C as validation
[5] = system: HF-II-E (a hepatoma line from rat); assay: Toxicity against HF-II-E; type: cell-based
cancer cell lines = assay: Broad anticancer activity over cancer cell lines; type: cell-based; conditions: range over cancer cell lines
caspase-3 activation = assay: Immunofluorescence apoptosis, NIH-3T3; type: cell-based, mouse; conditions: NIH-3T3, 24 h; 79a 0.111 µM, 92 0.038 µM, 97 0.042 µM; mitomycin C as validation
U87 = assay: Proliferation EC50, U87; type: cell-based, human; conditions: U87, EC50 comparison
HEPG2 = assay: Proliferation EC50, HEPG2; type: cell-based, human; conditions: HEPG2, EC50 comparison
[6] = system: HFF1 (a human fibroblast line); assay: Toxicity against HFF1; type: cell-based
[7] = system: RAW (a virally-transformed mouse macrophage line); assay: Toxicity against RAW; type: cell-based
[8] = Homo sapiens, HEK-293T, 48 h, read-out: EC50 in HEK293T
[9] = Homo sapiens, HEK-293T, read-out: EC50 in HEK293T cells
[10] = read-out: EC50 in HEK293T, HEK293T, proliferation over 2 days, AlamarBlue
[11] = read-out: EC50 in HEK293T cells, HEK293T, 5 most potent compounds

SMILES: C[C@H]1O[C@@H](O[C@H]2[C@@H](O)C[C@H](O[C@H]3[C@@H](O)C[C@H](O[C@H]4CC[C@@]5(C)[C@H](CC[C@@H]6[C@@H]5C[C@@H](O)[C@]5(C)[C@@H](C7=CC(=O)OC7)CC[C@]65O)C4)O[C@@H]3C)O[C@@H]2C)C[C@H](O)[C@@H]1O [compound 82, digoxin]
- EC50 (HEK293T; [8]): < 1000 nM
- EC50 (HEK293T; [9]): < 100 nM
- toxicity to NIH-3T3 (NIH-3T3): none of which were toxic to NIH-3T3

SMILES: C[C@]12CC[C@H]3[C@@H](CC[C@@H]4C[C@@H](O)CC[C@@]43CO)[C@@]1(O)CC[C@@H]2C1=CC(=O)OC1 [compound 5, cannogenol]
- EC50 (HEK293T; [10]): ~1000 nM
- activity in proliferation screen ([1]; 0.6 µM): affecting most lines
- activity in proliferation screen ([1]; 2 µM): active
- activity against NIH-3T3 in proliferation screen (NIH-3T3; 2 µM, 2 days): activity against every line except NIH-3T3

SMILES: CN[C@@H]1C[C@H]2O[C@@](C)([C@@H]1OC)n1c3ccccc3c3c4c(c5c6ccccc6n2c5c31)C(=O)NC4 [Staurosporine, reference compound]
- γ-H2AX upregulation (γ-H2AX [2]): upregulated
- caspase-3 upregulation (caspase-3): upregulated

SMILES: C[C@@H]1O[C@H](O[C@H]2CC[C@]3(CO)[C@H]4CC[C@]5(C)[C@@H](C6=CC(=O)OC6)CC[C@]5(O)[C@@H]4CC[C@]3(O)C2)[C@H](O)[C@H](O)[C@H]1O [compound 92, strophanthidol-L-α-rhamnoside]
- toxicity against MEF [3]: nontoxic
- fold more potent than 79a (MDA-MB-231): 3–4 fold
- EC50 (MDA-MB-231): 38 nM
- fold more potent than 81 and digoxin 82 (HEK293T; HEK293T): 2–3 fold
- EC50 (HEK293T; [11]): < 100 nM
- γ-H2AX upregulation (DNA-damage response) (γ-H2AX [4]): did not upregulate
- effect against HF-II-E [5]: ineffective
- concentrations of broad anticancer activity (cancer cell lines): 10 to 100 nM
- caspase-3 activation (caspase-3 activation): did not upregulate
- fold more potent than 79a (U87): 3–4 fold
- γ-H2AX upregulation (γ-H2AX [2]): upregulated significantly
- fold more potent than 79a (HEPG2): 3–4 fold
- toxicity against NIH-3T3 (NIH-3T3): nontoxic
- EC50 (NIH-3T3): > 3000 nM
- caspase-3 upregulation (caspase-3): Little upregulation

SMILES: C[C@H]1CCC/C=C/[C@@H]2C[C@H](O)C[C@H]2[C@H](O)/C=C/C(=O)O1 [brefeldin A]
- EC50 (HEK293T; [8]): 200 nM

SMILES: CO[C@@]12[C@H](COC(N)=O)C3=C(C(=O)C(C)=C(N)C3=O)N1C[C@@H]1N[C@@H]12 [mitomycin C, reference compound]
- EC50 (HEK293T; [8]): 4000 nM
- γ-H2AX upregulation (DNA-damage response) (γ-H2AX [4]): DDR-upregulation
- caspase-3 activation (caspase-3 activation): Caspase-3-uregulation only in NIH-3T3

SMILES: Cc1c2oc3c(C)ccc(C(=O)N[C@@H]4C(=O)N[C@H](C(C)C)C(=O)N5CCC[C@H]5C(=O)N(C)CC(=O)N(C)[C@@H](C(C)C)C(=O)O[C@@H]4C)c3nc-2c(C(=O)N[C@@H]2C(=O)N[C@H](C(C)C)C(=O)N3CCC[C@H]3C(=O)N(C)CC(=O)N(C)[C@@H](C(C)C)C(=O)O[C@@H]2C)c(N)c1=O [actinomycin D] (I: T[dV]P[Sar][NMeV] / II: T[dV]P[Sar][NMeV]; ester I:1-I:C, II:1-II:C; linker I:N-II:N via Actinocin(9to1))
- EC50 (HEK293T; [8]): 2 nM

SMILES: C[C@]12C[C@@H](O)[C@H]3[C@@H](CC[C@]4(O)C[C@@H](O)C[C@@H](O)[C@]34CO)[C@@]1(O)CC[C@@H]2C1=CC(=O)OC1 [compound 1, ouabagenin]
- EC50 (HEK293T; [10]): < 1000 nM
- effect against HFF1 [6]: effective
- toxicity to NIH-3T3 (NIH-3T3): none of which were toxic to NIH-3T3

SMILES: C[C@@H]1O[C@@H](O[C@H]2C[C@@H](O)[C@]3(CO)[C@H]4[C@H](O)C[C@]5(C)[C@@H](C6=CC(=O)OC6)CC[C@]5(O)[C@@H]4CC[C@]3(O)C2)[C@H](O)[C@H](O)[C@H]1O [compound 2, ouabain]
- EC50 (HEK293T; [8]): < 1000 nM
- effect against HFF1 [6]: effective
- toxicity to NIH-3T3 (NIH-3T3): none of which were toxic to NIH-3T3

SMILES: C[C@]12CC[C@H](O)C[C@H]1CC[C@@H]1[C@@H]2CC[C@]2(C)[C@@H](C3=CC(=O)OC3)CC[C@]12O [compound 80, digitoxigenin, reference compound]
- EC50 (HEK293T; [8]): < 1000 nM
- toxicity to NIH-3T3 (NIH-3T3): none of which were toxic to NIH-3T3

SMILES: C[C@@H]1O[C@@H](O[C@H]2CC[C@@]3(C)[C@H](CC[C@@H]4[C@@H]3CC[C@]3(C)[C@@H](C5=CC(=O)OC5)CC[C@]43O)C2)[C@H](O)[C@H](O)[C@H]1O [compound 97, digitoxigenin-L-α-rhamnoside]
- toxicity against MEF [3]: nontoxic
- fold more potent than 79a (MDA-MB-231): 3–4 fold
- EC50 (MDA-MB-231): 42 nM
- fold more potent than 81 and digoxin 82 (HEK293T; HEK293T): 2–3 fold
- EC50 (HEK293T; [11]): < 100 nM
- effect against RAW [7]: ineffective
- γ-H2AX upregulation (DNA-damage response) (γ-H2AX [4]): did not upregulate
- effect against HF-II-E [5]: ineffective
- concentrations of broad anticancer activity (cancer cell lines): 10 to 100 nM
- caspase-3 activation (caspase-3 activation): did not upregulate
- fold more potent than 79a (U87): 3–4 fold
- fold more potent than 79a (HEPG2): 3–4 fold
- toxicity against NIH-3T3 (NIH-3T3): nontoxic
- EC50 (NIH-3T3): > 3000 nM

SMILES: C[C@H]1O[C@@H](O[C@H]2[C@@H](O)C[C@H](O[C@H]3[C@@H](O)C[C@H](O[C@H]4CC[C@@]5(C)[C@H](CC[C@@H]6[C@@H]5CC[C@]5(C)[C@@H](C7=CC(=O)OC7)CC[C@]65O)C4)O[C@@H]3C)O[C@@H]2C)C[C@H](O)[C@@H]1O [compound 81, digitoxin]
- EC50 (HEK293T; [8]): < 1000 nM
- EC50 (HEK293T; [9]): < 100 nM
- effect against HFF1 [6]: effective
- toxicity to NIH-3T3 (NIH-3T3): none of which were toxic to NIH-3T3

SMILES: C[C@@H]1O[C@@H](O[C@H]2CC[C@@]3(CO)[C@H](CC[C@@H]4[C@@H]3CC[C@]3(C)[C@@H](C5=CC(=O)OC5)CC[C@]43O)C2)[C@H](O)[C@H](O)[C@H]1O [79a, cannogenol-L-α-rhamnoside]
- toxicity against MEF [3]: nontoxic
- EC50 (MDA-MB-231): 111 nM
- fold more potent than 81 and digoxin 82 (HEK293T; HEK293T): 2–3 fold
- EC50 (HEK293T; [11]): < 100 nM
- γ-H2AX upregulation (DNA-damage response) (γ-H2AX [4]): did not upregulate
- concentrations of broad anticancer activity (cancer cell lines): 10 to 100 nM
- caspase-3 activation (caspase-3 activation): did not upregulate
- γ-H2AX upregulation (γ-H2AX [2]): upregulated significantly
- toxicity against NIH-3T3 (NIH-3T3): nontoxic
- toxicity to NIH-3T3 (NIH-3T3): none of which were toxic to NIH-3T3
- EC50 (NIH-3T3): > 3000 nM
- caspase-3 upregulation (caspase-3): Little upregulation
